# Rows were chosen to be rich in hits. Some 3.5% of all compounds tested hit in one or more screens of this group.
# RGS4 pot – potentiators or activators of RGS4 | 0.92% of 310,000 active | AID 463111 | HEK293 M3R/inducible RGS4, carbachol calcium flux Fluo4; stronger effect = lower value | B-score at 10 µM;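 active means B-score of the integrated calcium signal more than 4 SD below the library mean, with starting fluorescence not abnormally high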;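 further: negative B-score means reduced calcium response which marks RGS4 activation or potentiation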
#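 Reagent: ECmax carbachol challenge; Test system: M3R-expressing HEK293 line, RGS4 induced by doxycycline; Schedule: overnight RGS4 induction, 30 min dye load 37 °C, 20 min compound RT; Detection: calcium dye Fluo4 fluorescence; Read-out: Agonist-evoked peak-minus-minimum fluorescence over baseline, integrated ratio, B score.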
# RGS4 inh – inhibitors of human RGS4. P49798. HEK293 M3R/RGS4 inducible, Fluo-4 calcium flux; stronger effect = higher value; triggered by carbachol at its EC20. B-score at 10 µM. 0.45% of 310,000 active. AID 463165;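 active means B-score, a plate-corrected calcium signal, over three deviations above library mean, with baseline fluorescence within five deviations of library mean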;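 further: RGS4 expression induced by doxycycline in cells with stable M3 receptor; B-score is computed from the integrated fluorescence ratio over baseline after carbachol; higher B-score means a larger calcium signal and so more RGS4 inhibition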
# Target sequence (P49798 whole entry, looked up): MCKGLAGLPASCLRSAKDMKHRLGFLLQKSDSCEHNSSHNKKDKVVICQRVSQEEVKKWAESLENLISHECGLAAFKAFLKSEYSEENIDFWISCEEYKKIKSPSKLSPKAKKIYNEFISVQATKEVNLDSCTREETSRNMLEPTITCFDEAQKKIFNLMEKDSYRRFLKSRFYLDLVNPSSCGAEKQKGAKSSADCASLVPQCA
# MrgX1 PAM – allosterically activates human MrgX1 receptor signaling; Q96LB2; MrgX1-HEK293, Fluo-4 calcium flux, FDSS; stronger effect = higher value; B-score at 10 µM; 0.63% of 310,000 active; AID 588675;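 active means plate-corrected calcium response at least 3 library SD above typical, normal starting fluorescence, not activating the receptor alone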;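 further: compound read alongside a low EC10 to EC30 dose of BAM8-22 agonist; peak minus trough fluorescence over baseline measured at the second addition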
# Target sequence (Q96LB2 whole entry, looked up): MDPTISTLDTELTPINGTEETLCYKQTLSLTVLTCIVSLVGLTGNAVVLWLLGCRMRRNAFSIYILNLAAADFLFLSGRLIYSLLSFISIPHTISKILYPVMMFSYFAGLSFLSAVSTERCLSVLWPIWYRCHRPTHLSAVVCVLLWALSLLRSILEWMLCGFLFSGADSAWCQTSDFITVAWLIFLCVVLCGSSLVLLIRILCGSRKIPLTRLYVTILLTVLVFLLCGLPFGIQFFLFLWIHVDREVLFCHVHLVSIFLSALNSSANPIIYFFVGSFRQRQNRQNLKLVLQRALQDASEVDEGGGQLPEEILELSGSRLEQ
# MrgX1 ag – agonists of human MrgX1 receptor; B-score at 10 µM; MrgX1-HEK293 cells, Fluo-4 calcium fluorescence, agonist mode; stronger effect = higher value; 0.44% of 310,000 active; Q96LB2;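 active means calcium response B-score plate-corrected fluorescence ratio at least 3 library SD, with starting fluorescence B-score inside 5 SD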
#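 Test system: HEK293 cells stably expressing human MrgX1 receptor; Input: fifteen thousand cells per well; Dosing: compound delivered in addition one of three; Schedule: overnight seeding, then 1 h dark dye loading; Technique: Fluo-4 NW calcium fluorescence; Measure: B-scored fluorescence response ratio; Controls: positive and negative controls per plate.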
# MrgX1 antagonist – blocks BAM8-22 activation of human MrgX1 receptor; Q96LB2; MRGX1-HEK293 calcium flux, Fluo-4, BAM8-22 antagonism; stronger effect = lower value; B-score at 10 µM; 1.3% of 310,000 active; AID 588676;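 active means calcium-response B-score plate-corrected more than 3 library SD below zero, starting fluorescence within 5 deviations, no agonist response on first addition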;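 further: peak minus trough fluorescence over baseline after final BAM8-22 challenge near maximal dose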
# The depositor's hits bear a star; i = inactive; x = not tested or not shown.
SMILES,RGS4 pot,RGS4 inh,MrgX1 PAM,MrgX1 ag,MrgX1 antagonist
CC(=O)OCCn1c(C)[n+](CCOC(C)=O)c2cc(Cl)c(Cl)cc21,i,i,i,i,i
C/C(Cl)=C/Cc1c(C)[nH]c2c(ccc3ccccc32)c1=O,i,i,i,i,i
Cc1ccc(S(=O)(=O)Cc2ccc(C(=O)N3CCCCC3C)cc2)cc1 (centres undefined),i,i,i,i,i
O=C(CN1CCCCC1)N1N=C(c2cccs2)CC1c1cccs1 (centres undefined),-7.97*,i,i,i,i
OC(c1cccs1)(c1cccs1)C1C[N+]2(CF)CCC1CC2 (centres undefined),-8.38*,i,i,i,i
Oc1ccccc1/C=N/n1c(COc2ccccc2)n[nH]c1=S,i,i,6.61*,i,i
COc1ccc(C(=O)N2CCC(N3CCN(c4ccccc4)CC3)CC2)cc1,i,i,i,i,i
COCCCNC(=O)c1ccc2c(c1)nc(C)n2-c1cccc(C)c1,i,i,i,i,i
O=C(N/N=C/c1ccccc1)c1[nH]c2ccc(Br)cc2c1-c1ccccc1,i,i,i,i,i
CCOc1ccc(OCc2cccc(C(=O)Nc3ccc(CN4CCCCC4)cc3)c2)cc1,-7.33*,i,i,i,i
CCNC(=S)NNC(=O)c1cccnc1,i,i,i,i,-5.28*
COCCNC(=O)C(=O)NCCN1CCNCC1,i,i,i,i,i
O=P(C1=C(N2CCOCC2)/C(=C\c2ccccc2)CC1)(N1CCOCC1)N1CCOCC1,i,i,i,i,i
Nc1ccccc1Sc1ccc(C(=O)c2ccccc2C(=O)O)cc1[N+](=O)[O-],i,i,i,i,i
CCOc1cc(/C=C2/C(=O)ON=C2C)cc(Br)c1O,i,i,i,57.6*,i
COc1c(CC=C(C)C)cc(C2CC(=O)c3c(O)cc(O)cc3O2)cc1CC=C(C)C (centres undefined),-8.27*,i,i,i,i
O=C(c1cc(-c2ccncc2)nc2ccccc12)N1CCN(c2ccccc2O)CC1,i,i,i,i,i
C/C(=N\N=C(N)N)c1ccc(Cl)c(Cl)c1,i,i,14.1*,i,i
COc1cccc(N2CCC(N3CCN(C)C(CCO)C3)CC2)c1 (centres undefined),i,i,i,i,i
CCSC1=C(C#N)C(c2ccc(C)o2)CC(=O)N1 (centres undefined),i,i,i,i,i
Nc1ncnc(Oc2cccc3cccnc23)c1[N+](=O)[O-],i,i,i,i,-4.98*
COc1ccccc1NC(=O)c1[nH]c(C)c(C(C)=O)c1C,x,x,i,i,i
CCC(CC)C1=NN2C(=N)/C(=C\c3cc(C)n(-c4cccc(C)c4)c3C)C(=O)N=C2S1,-7.56*,i,i,i,i
C=CCNCc1cc(=O)n2c(-c3ccccc3)csc2n1,-8.75*,i,i,i,i
CCC(C)c1ccc(C(C)NC(=S)NC2CCCCC2)cc1 (centres undefined),-8.41*,i,i,i,i
SMILES,RGS4 pot,RGS4 inh,MrgX1 PAM,MrgX1 ag,MrgX1 antagonist
C=CCn1c2ccccc2c2nnc(SCCN3CCCCC3)nc21,-7.35*,i,i,i,i
Clc1ccccc1-c1nn2c(COc3ccccc3)nnc2s1,i,i,i,i,i
CCOc1ccc(C(=O)OCn2nnc3ccccc3c2=O)cc1OC,i,i,i,i,-7.6*
O=C(COc1ccccc1F)NNC(=O)c1cccc(-n2cccc2)c1,i,i,i,i,-4.99*
OC1(c2cccs2)CN(c2ccc(Cl)cc2)C2=[N+]1CCCS2 (centres undefined),i,i,i,28*,i
Cc1ccc(C2CC2c2n[nH]c(=S)n2-c2ccc(Cl)cc2)cc1 (centres undefined),i,i,i,i,i
CC1(C)CC2CC(C)(CN2S(=O)(=O)c2ccc(C(=O)Nc3cccc(S(=O)(=O)N4CCOCC4)c3)cc2)C1 (centres undefined),i,i,i,i,i
Cc1c(OCC(=O)N2C[C@H]3C[C@@H](C2)c2cccc(=O)n2C3)ccc2c3c(c(=O)oc12)CCCC3,-7.09*,i,i,i,i
CCOC(=O)c1ccc(NS(=O)(=O)c2c(N)n(C)c(=O)n(C)c2=O)cc1,i,i,i,i,i
C[N+]1(CC#CC(O)(c2ccccc2)c2ccccc2)CCCC1,-8.45*,i,i,i,i
CCc1cc2ccccc2nc1SCC(=O)N1CCN(C(=O)c2ccco2)CC1,i,i,x,x,x
O=C(CSc1nnc(COc2ccc(Cl)cc2)o1)NC1CC2CCC1C2 (centres undefined),i,i,i,i,-4.72*
O=S(=O)(c1ccc(-c2ccon2)s1)N1CCN(c2ccncc2)CC1,i,i,i,53.1*,i
CCOc1ccc(S(=O)(=O)Nc2ncn[nH]2)cc1,i,i,i,i,i
Nc1c(C(=O)Nc2ccc(Br)cc2)sc2nc(-c3ccco3)ccc12,i,i,i,i,i
CCc1ccc2[nH]c(O)c(N=NC3=NC(=O)CS3)c2c1,i,i,i,i,i
O=C(CSc1ccc(-c2ccc(-n3cccn3)cc2)nn1)Nc1ccccc1F,i,i,i,i,i
O=C(CCC(=O)OCC(=O)c1ccc([N+](=O)[O-])cc1)Nc1ccccc1Cl,i,i,i,i,-5.52*
O=C(COc1ccc(Cl)cc1)NCc1nnc(SCC(=O)NC2CCCC2)o1,i,i,i,i,-6.38*
Cc1nn(C(C)C(=O)NC(C)CCc2ccccc2)c(=O)c2cc3occc3n12 (centres undefined),i,i,i,i,-7.6*
COc1ccccc1CN1CCC(CNS(=O)(=O)c2cc(-c3cc(C)no3)ccc2OC)CC1,-7.56*,i,i,i,i
CCN(CC)CCOc1ncnc2c1oc1ccccc12,i,i,i,i,i
Cc1cc(O)c(C(=O)/C=C/c2ccc(Cl)cc2)c(=O)o1,i,i,i,i,i
COc1cccc(-c2nn(C)c3sc(C(=O)N4CCN(c5ccccn5)CC4)cc23)c1,-10.7*,i,i,i,i
Cc1onc(-c2c(F)cccc2Cl)c1C(=O)NCc1ccc2c(c1)OCO2,-7.37*,i,i,i,i
